{"data": "Measured values from different studies", "organism": "Leishmania donovani", "observed": "parasite growth", "note": "Protocols differ between the studies behind these lines."}
{"SMILES": "CCC/C=C/c1cc2c(C=O)c(O)c(CC=C(C)C)cc2o1", "technique": "resazurin", "time": "48 h", "setting": "promastigote", "IC50": "6.2 µg/mL"}
{"SMILES": "COc1cc(NC(C)CCCNCCNCCNCCCC(C)Nc2cc(OC)cc3cccnc23)c2ncccc2c1.Cl.Cl (centres unmarked)", "technique": "resazurin", "setting": "promastigote", "IC50": "2.99 µg/mL"}
{"SMILES": "CCCCCCCCCCCCCCCCOP(=O)([O-])OCC[N+](C)(C)C", "setting": "promastigote", "IC50": "4230 nM"}
{"SMILES": "COc1cc(NC(C)CCCN)c2ncccc2c1 (centres unmarked)", "technique": "resazurin", "setting": "promastigote", "IC50": "19.9 µg/mL"}
{"SMILES": "C[C@@H]1[C@H](O)[C@@H](C)/C=C/C=C/C=C/C=C/C=C/C=C/C=C/[C@H](O[C@@H]2O[C@H](C)[C@@H](O)[C@H](N)[C@@H]2O)C[C@@H]2O[C@](O)(C[C@@H](O)C[C@@H](O)[C@H](O)CC[C@@H](O)C[C@@H](O)CC(=O)O[C@H]1C)C[C@H](O)[C@H]2C(=O)O", "technique": "resazurin", "time": "72 h", "setting": "promastigote", "IC50": "0.57 µg/mL"}
{"SMILES": "CCCCCCCCCCCCCCCCOP(=O)([O-])OCC[N+](C)(C)C", "setting": "intracellular, amastigote", "IC50": "1830 nM"}
{"SMILES": "Fc1cccc(Nc2nc(-c3ccccn3)nc3ccccc23)c1", "cells": "THP-1", "setting": "intracellular, amastigote", "IC50": "1400 nM"}
{"SMILES": "Cc1cc(NC(=O)Nc2ccc3c(c2)OC(F)(F)O3)cc(C(F)(F)F)n1", "setting": "intracellular, amastigote", "IC50": "860 nM"}
{"SMILES": "c1ccc(CN2CCN(c3nc(-c4ccccn4)nc4ccccc34)CC2)cc1", "cells": "THP-1", "setting": "intracellular, amastigote", "IC50": "4200 nM"}
{"SMILES": "C[C@@H]1[C@H](O)[C@@H](C)/C=C/C=C/C=C/C=C/C=C/C=C/C=C/[C@H](O[C@@H]2O[C@H](C)[C@@H](O)[C@H](N)[C@@H]2O)C[C@@H]2O[C@](O)(C[C@@H](O)C[C@@H](O)[C@H](O)CC[C@@H](O)C[C@@H](O)CC(=O)O[C@H]1C)C[C@H](O)[C@H]2C(=O)O", "cells": "THP-1", "time": "5 days", "setting": "intracellular, amastigote", "IC50": "400 nM"}
{"SMILES": "c1ccc(CNc2nc(-c3ccccn3)nc3ccccc23)cc1", "cells": "THP-1", "setting": "intracellular, amastigote", "IC50": "2170 nM"}
{"SMILES": "N=C(N)c1ccc(OCCCCCOc2ccc(C(=N)N)cc2)cc1", "technique": "resazurin", "time": "48 h", "setting": "promastigote", "IC50": "1 µg/mL"}
{"SMILES": "C[C@@H]1[C@H](O)[C@@H](C)/C=C/C=C/C=C/C=C/C=C/C=C/C=C/[C@H](O[C@@H]2O[C@H](C)[C@@H](O)[C@H](N)[C@@H]2O)C[C@@H]2O[C@](O)(C[C@@H](O)C[C@@H](O)[C@H](O)CC[C@@H](O)C[C@@H](O)CC(=O)O[C@H]1C)C[C@H](O)[C@H]2C(=O)O", "technique": "resazurin", "setting": "promastigote", "IC50": "0.19 µg/mL"}
{"SMILES": "N=C(N)c1ccc(OCCCCCOc2ccc(C(=N)N)cc2)cc1", "technique": "resazurin", "time": "72 h", "setting": "promastigote", "IC50": "1.65 µg/mL"}
{"SMILES": "O=[N+]([O-])c1c(CS(=O)(=O)c2ccccc2)nc2c(Br)cc(Br)cn12", "technique": "MTT", "time": "72 h", "setting": "promastigote", "IC50": "1800 nM"}
{"SMILES": "c1ccc(-c2nc(N3CCCC3)c3ccccc3n2)nc1", "technique": "imaging", "cells": "THP-1", "setting": "intracellular, amastigote", "IC50": "1300 nM"}
{"SMILES": "N=C(N)c1ccc(OCCCCCOc2ccc(C(=N)N)cc2)cc1", "setting": "promastigote", "IC50": "651 nM"}
